Laboratory results from ChEMBL document CHEMBL1833970, “One-pot syntheses of pseudopteroxazoles from pseudopterosins: a rapid route to non-natural congeners with improved antimicrobial activity” (J Nat Prod, 2011).
Converted amounts (≈) assume the structure as drawn. The source made the active and inactive calls. No cut-off for these calls is given here.

Columns and labels:
[1] = test system: Candida albicans; assay: Antimicrobial activity against Candida albicans ATCC 14035 after 22 hrs by microbroth dilution antibiotic susceptibility assay; format: functional, organism-based
Procedure, shortened: (§1)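 Microbroth dilution per CLSI M7-A6. Compounds in sterile 20% DMSO, serially diluted to eight concentrations, tested in triplicate with uninoculated and untreated controls. Control antibiotic was gentamycin for P. aeruginosa, ciprofloxacin for P. vulgaris and nystatin for C. albicans. OD600 read at time zero and after 22 h at 37 °C. Survival relative to vehicle calculated after baseline subtraction; IC50 derived.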

[2] = test system: Mycolicibacterium diernhoferi; assay: Antimicrobial activity against Mycobacterium diernhoferi ATCC 19340 after 5 days by microbroth dilution antibiotic susceptibility assay; format: functional; details: ATCC 19340, 120 h
Procedure, shortened: (§2)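 Microbroth dilution per CLSI M24-A for fast-growing mycobacteria. Compounds prepared in sterile 20% DMSO and serially diluted to eight concentrations, triplicate on separate plates. Uninoculated and untreated (media + 20% DMSO) controls plus a control antibiotic column. Incubated 5 days at 30 °C; growth relative to untreated wells scored visually to give MIC.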

[3] = test system: Mycolicibacterium smegmatis; assay: Antimicrobial activity against Mycobacterium smegmatis ATCC 12051 after 5 days by microbroth dilution antibiotic susceptibility assay; format: functional; details: ATCC 12051, 120 h; procedure, shortened: as §2
[4] = test system: Enterococcus faecium; assay: Antimicrobial activity against vancomycin-resistant Enterococcus faecium Ef 379 after 22 hrs by microbroth dilution antibiotic susceptibility assay; format: functional, organism-based; details: Ef 379, 22 h
Procedure, shortened: (§3)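 CLSI M7-A6 broth microdilution, run in triplicate. Compounds were made up in sterile 20% DMSO and serially diluted to eight concentrations. Plates carried uninoculated and untreated controls (media + 20% DMSO) plus a control antibiotic column. OD600 was read at time zero and after 22 h at 37 °C. Time-zero readings were subtracted, survival was calculated relative to vehicle wells, and IC50 was derived.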

[5] = test system: Pseudomonas aeruginosa; assay: Antimicrobial activity against Pseudomonas aeruginosa ATCC 14210 after 22 hrs by microbroth dilution antibiotic susceptibility assay; format: functional, organism-based; procedure, shortened: as §1
[6] = test system: Proteus vulgaris; assay: Antimicrobial activity against Proteus vulgaris ATCC 12454 after 22 hrs by microbroth dilution antibiotic susceptibility assay; format: functional, organism-based; procedure, shortened: as §1
[7] = test system: Staphylococcus aureus; assay: Antimicrobial activity against methicillin-resistant Staphylococcus aureus ATCC 33591 after 22 hrs by microbroth dilution antibiotic susceptibility assay; format: functional, organism-based; details: ATCC 33591, 22 h; procedure, shortened: as §3

SMILES: CC(C)=C[C@@H]1C[C@H](C)[C@H]2CC[C@H](C)c3c2c1c(C)c1nc(CC(N)=O)oc31
- Activity [1]: inactive
- MIC [2]: 2 µg/mL (≈ 5.46 µM)
- MIC [3]: 4 µg/mL (≈ 10.9 µM)
- IC50 [4]: 4 µg/mL (≈ 10.9 µM)
- Activity [5]: inactive
- Activity [6]: inactive
- IC50 [7]: 3 µg/mL (≈ 8.19 µM)

SMILES: CC(C)=C[C@@H]1C[C@H](C)[C@H]2CC[C@H](C)c3c2c1c(C)c1nc(Cc2ccccc2)oc31
- Activity [1]: inactive
- MIC [2]: 4 µg/mL (≈ 10 µM)
- MIC [3]: > 64 µg/mL
- IC50 [4]: > 128 µg/mL
- Activity [5]: inactive
- IC50 [7]: > 128 µg/mL

SMILES: CSCCc1nc2c(C)c3c4c(c2o1)[C@@H](C)CC[C@@H]4[C@@H](C)C[C@H]3C=C(C)C
- Activity [1]: inactive
- MIC [2]: 16 µg/mL (≈ 41.7 µM)
- MIC [3]: 16 µg/mL (≈ 41.7 µM)
- IC50 [4]: > 128 µg/mL
- Activity [5]: inactive
- IC50 [7]: > 128 µg/mL

SMILES: CCCCCc1nc2c(C)c3c4c(c2o1)[C@@H](C)CC[C@@H]4[C@@H](C)C[C@H]3C=C(C)C [HOMOPSEUDOPTEROXAZOLE]
- Activity [1]: inactive
- MIC [2]: > 64 µg/mL
- MIC [3]: > 64 µg/mL
- IC50 [4]: > 128 µg/mL
- Activity [5]: inactive
- IC50 [7]: > 128 µg/mL

SMILES: COc1ccccc1-c1nc2c(C)c3c4c(c2o1)[C@@H](C)CC[C@@H]4[C@@H](C)C[C@H]3C=C(C)C
- Activity [1]: inactive
- MIC [2]: > 64 µg/mL
- MIC [3]: > 64 µg/mL
- IC50 [4]: > 128 µg/mL
- Activity [5]: inactive
- IC50 [7]: > 128 µg/mL

SMILES: CC(C)=C[C@@H]1C[C@H](C)[C@H]2CC[C@H](C)c3c2c1c(C)c1ocnc31 [ISOPSEUDOPTEROXAZOLE]
- Activity [1]: inactive
- MIC [2]: 8 µg/mL (≈ 25.9 µM)
- MIC [3]: 8 µg/mL (≈ 25.9 µM)
- IC50 [4]: 13 µg/mL (≈ 42 µM)
- Activity [5]: inactive
- IC50 [7]: > 128 µg/mL

SMILES: CC(C)=C[C@@H]1C[C@H](C)[C@H]2CC[C@H](C)c3c2c1c(C)c1ncoc31 [PSEUDOPTEROXAZOLE]
- Activity [1]: inactive
- MIC [2]: 4 µg/mL (≈ 12.9 µM)
- MIC [3]: 2 µg/mL (≈ 6.46 µM)
- IC50 [4]: 13 µg/mL (≈ 42 µM)
- Activity [5]: inactive
- Activity [6]: inactive
- IC50 [7]: > 128 µg/mL

SMILES: CC[C@H](C)c1nc2c(C)c3c4c(c2o1)[C@@H](C)CC[C@@H]4[C@@H](C)C[C@H]3C=C(C)C
- Activity [1]: inactive
- MIC [2]: > 64 µg/mL
- MIC [3]: > 64 µg/mL
- IC50 [4]: > 128 µg/mL
- Activity [5]: inactive
- IC50 [7]: > 128 µg/mL

SMILES: CC(C)=C[C@@H]1C[C@H](C)[C@H]2CC[C@H](C)c3c2c1c(C)c1nc(CCC(N)=O)oc31
- Activity [1]: inactive
- MIC [2]: 4 µg/mL (≈ 10.5 µM)
- MIC [3]: 4 µg/mL (≈ 10.5 µM)
- IC50 [4]: 7 µg/mL (≈ 18.4 µM)
- Activity [5]: inactive
- IC50 [7]: 7 µg/mL (≈ 18.4 µM)

SMILES: NNC(=O)c1ccncc1 [ISONIAZID]
- MIC [2]: 0.25 µg/mL (≈ 1.82 µM)
- MIC [3]: 1 µg/mL (≈ 7.29 µM)

SMILES: CO[C@H]1/C=C/O[C@@]2(C)Oc3c(C)c(O)c4c(O)c(c(/C=N/N5CCN(C)CC5)c(O)c4c3C2=O)NC(=O)/C(C)=C\C=C\[C@H](C)[C@H](O)[C@@H](C)[C@@H](O)[C@@H](C)[C@H](OC(C)=O)[C@@H]1C [RIFAMPIN]
- MIC [2]: 4 µg/mL (≈ 4.86 µM)
- MIC [3]: 4 µg/mL (≈ 4.86 µM)
- IC50 [4]: 8.75 µg/mL (≈ 10.6 µM)

SMILES: CN[C@H](CC(C)C)C(=O)N[C@H]1C(=O)N[C@@H](CC(N)=O)C(=O)N[C@H]2C(=O)N[C@H]3C(=O)N[C@H](C(=O)N[C@H](C(=O)O)c4cc(O)cc(O)c4-c4cc3ccc4O)[C@H](O)c3ccc(c(Cl)c3)Oc3cc2cc(c3O[C@@H]2O[C@H](CO)[C@@H](O)[C@H](O)[C@H]2O[C@H]2C[C@](C)(N)[C@H](O)[C@H](C)O2)Oc2ccc(cc2Cl)[C@H]1O [VANCOMYCIN]
- IC50 [7]: 12.2 µg/mL (≈ 8.45 µM)

SMILES: CC(C)=C[C@@H]1C[C@H](C)[C@H]2CC[C@H](C)c3c2c1c(C)c1nc(CCC(=O)O)oc31
- Activity [1]: inactive
- MIC [2]: 4 µg/mL (≈ 10.5 µM)
- MIC [3]: 8 µg/mL (≈ 21 µM)
- IC50 [4]: 12 µg/mL (≈ 31.5 µM)
- Activity [5]: inactive
- IC50 [7]: 12 µg/mL (≈ 31.5 µM)

SMILES: CC(C)=C[C@@H]1C[C@H](C)[C@H]2CC[C@H](C)c3c2c1c(C)c1nc(C)oc31
- Activity [1]: inactive
- MIC [2]: 4 µg/mL (≈ 12.4 µM)
- MIC [3]: 8 µg/mL (≈ 24.7 µM)
- IC50 [4]: 2.5 µg/mL (≈ 7.73 µM)
- Activity [5]: inactive
- IC50 [7]: > 128 µg/mL

SMILES: CC(C)=C[C@@H]1C[C@H](C)[C@H]2CC[C@H](C)c3c2c1c(C)c1nc([C@@H](C)O)oc31
- Activity [1]: inactive
- MIC [2]: 8 µg/mL (≈ 22.6 µM)
- MIC [3]: 16 µg/mL (≈ 45.3 µM)
- IC50 [4]: > 128 µg/mL
- Activity [5]: inactive
- IC50 [7]: > 128 µg/mL

SMILES: CC(C)=C[C@@H]1C[C@H](C)[C@H]2CC[C@H](C)c3c2c1c(C)c1nc(-c2ccc(F)cc2)oc31
- Activity [1]: inactive
- MIC [2]: > 64 µg/mL
- MIC [3]: > 64 µg/mL
- Activity [5]: inactive

SMILES: COC(=O)CCc1nc2c(C)c3c4c(c2o1)[C@@H](C)CC[C@@H]4[C@@H](C)C[C@H]3C=C(C)C
- Activity [1]: inactive
- MIC [2]: > 128 µg/mL
- MIC [3]: > 128 µg/mL
- IC50 [4]: > 128 µg/mL
- Activity [5]: inactive
- IC50 [7]: > 128 µg/mL
